# hIAP activ – human IAP activation; 330,000 compounds, 0.16% hits; purified human IAP, CDP-Star luminescence, 30 min; stronger effect = higher value; 1 = vehicle-only enzyme, 0 = enzyme-free background; P09923; activation factor at 10 µM;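 active means activation factor of the enzyme at least 2-fold when tested at 20 µM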
# Target sequence (P09923 whole entry, looked up): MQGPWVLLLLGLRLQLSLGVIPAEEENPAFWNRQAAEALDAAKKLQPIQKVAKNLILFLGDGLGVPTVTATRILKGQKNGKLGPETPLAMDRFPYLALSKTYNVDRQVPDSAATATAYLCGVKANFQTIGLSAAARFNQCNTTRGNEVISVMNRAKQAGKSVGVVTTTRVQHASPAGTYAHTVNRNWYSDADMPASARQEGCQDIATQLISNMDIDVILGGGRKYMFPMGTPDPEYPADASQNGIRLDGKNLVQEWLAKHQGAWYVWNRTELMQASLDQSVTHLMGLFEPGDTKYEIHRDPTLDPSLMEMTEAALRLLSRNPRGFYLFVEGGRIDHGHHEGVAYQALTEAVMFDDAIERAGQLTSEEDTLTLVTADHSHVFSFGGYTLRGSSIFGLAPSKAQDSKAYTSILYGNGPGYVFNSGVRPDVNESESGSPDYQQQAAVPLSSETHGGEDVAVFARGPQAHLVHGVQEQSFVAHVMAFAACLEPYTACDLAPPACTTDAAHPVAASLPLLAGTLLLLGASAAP
# bIAP inhibitor – blocks bovine intestinal alkaline phosphatase activity; 190,000 tested, under 10 active; inhibition, % at 20 µM; purified bovine IAP, CDP-star luminescence, 30 min;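 active means over 50% inhibition of intestinal alkaline phosphatase at 20 µM in the single-dose screen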
#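 Incubation: 30 min reaction at room temperature / Material: purified bovine intestinal alkaline phosphatase (IAP) enzyme / Input: enzyme at 1/65,000,000 dilution / Dosing: 20 µM single dose / Signal: CDP-star luminescence signal / Reagent: CDP-star chemiluminescent phosphatase substrate, 30 µM final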
# mIAP inh – mouse IAP inhibition. purified mouse IAP, CDP-Star luminescence, 30 min. inhibition, % at 10 µM. 330,000 compounds, 0.2% hits;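 active means inhibition of at least 40% at 10 µM in the primary screen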;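 further: plate controls were DMSO with enzyme for no effect and no enzyme wells for full effect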
# bIAP activator – increases bovine intestinal alkaline phosphatase activity. purified bovine IAP, CDP-star luminescence, 30 min; stronger effect = higher value; fold of DMSO-control signal, blank-subtracted. activation factor at 20 µM. 200,000 compounds, 0.17% hits. AID 1016;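 active means activation factor of 2 or more at 20 µM, a signal rise over negative controls twice the positive control's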
# mIAP act – mouse IAP activation | muIAP, CDP-Star luminescence, 30 min; stronger effect = higher value; 1 = vehicle-only enzyme signal, 0 = enzyme-free wells | activation factor at 10 µM | 330,000 compounds, 0.24% hits;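 active means activation factor of at least 2 at 20 µM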
#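 also added = chemiluminescent substrate CDP-Star | test system = mouse IAP enzyme | signal = chemiluminescence readout | compound = DMSO-dissolved test compounds | incubation = 30 min at room temperature | benchmarks = DMSO wells, no-enzyme wells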
# hIAP inh – blocks human intestinal alkaline phosphatase; purified IAP, CDP-Star luminescence, 30 min; inhibition, % at 10 µM; 330,000 compounds, 0.12% hits;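 active means inhibition reaching a set limit with compound at 10 µM in the primary screen, cut at about 35% in these data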;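 further: plate controls were DMSO wells with enzyme for no effect and no-enzyme buffer wells for full effect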
# hIAP act conf – human IAP activation confirmation. shares compounds with hIAP activ. purified IAP, CDP-Star luminescence, 30 min; stronger effect = lower value. activation (%Activity, negative = activation), % at 8.3 µM. 880 compounds, 10% hits;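 active means at least twofold enzyme activation in any of six single-dose repeats, which the averaged readout prints as negative percent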
# * = called active by the depositor; · = not tested or not shown. Only some compounds are listed: those with a hit (about 0.79% of all), similar ones and a draw of the others.
SMILES,hIAP activ,bIAP inhibitor,mIAP inh,bIAP activator,mIAP act,hIAP inh,hIAP act conf
CCCn1c(N/N=C(C)\C=C\c2ccccc2)nc2c1c(=O)[nH]c(=O)n2C,2.3*,-101,-14,2*,1.1,-125,-28
CC(C)(CNC(=O)c1ccccc1NS(C)(=O)=O)N1CCCCC1,1,·,0,·,1,-5,·
Cc1ccccc1NC(=O)NNC(=O)CCc1ccccc1,1,·,-2,·,1,0,·
O=C(Cn1ccnc1)c1ccc(O)c(O)c1,0.59,·,10,·,0.9,41*,-44
CC1CC(C)CN(C(=O)COC(=O)CCCN2C(=O)c3cccc4cccc(c34)C2=O)C1 (configuration not stated),0.91,·,8,·,0.93,9,·
COC(=O)c1cc(-c2ccccc2)n[nH]1,1,5,-2,1,1,-3,·
COc1cc(/C=C2/C(=O)N(c3ccc(Br)cc3)N=C2C)cc([N+](=O)[O-])c1O,0.62,·,8,·,0.92,38*,-42
Cc1cc([N+](=O)[O-])nn1CC(=O)NNC(=S)Nc1ccc(F)cc1,2.1*,-24,1,1.2,0.99,-111,6
O=C1c2c(O)cc(O)cc2O[C@H](c2ccc(O)cc2)[C@H]1O,1,·,11,·,0.89,-3,·
NC(=O)NC(CCC(=O)O)C(=O)O (configuration not stated),1,·,0,·,1,-1,·
O=C(NCC1CCCCC1)c1ccc(F)cc1Cl,0.55,·,-4,·,1,45*,27
COc1ccc(NC(=O)c2cccnc2C(=O)O)c(OC)c1,1,5,4,0.9,0.96,0,·
O=c1c(O)c(-c2ccccc2)oc2cc(O)cc(O)c12,1.2,·,6,·,0.94,-22,·
O=C(Nc1ccc(F)cc1F)c1cc(-c2ccco2)nc2ccccc12,0.92,·,14,·,0.86,8,·
O=c1c2ccccc2nnn1COc1ccc(Cl)cc1Br,0.77,-16,9,1.2,0.91,23,·
Oc1ccc(N=Nc2c(O)ccc3ccccc23)cc1,0.55,41,32,0.6,0.68,45*,-92*
O=C(CSc1ncn[nH]1)NNC(=O)c1ccccc1,2.2*,·,8,·,0.92,-123,-23
C=CCNC(=O)c1ccc2c(c1)S(=O)(=O)c1ccccc1C2=O,1,·,-6,·,1.1,0,·
Cc1noc(C)c1C(=O)Nc1ccc(S(=O)(=O)N2CCCCC2)cc1,1.3,·,1,·,0.99,-29,·
CCOC(=O)c1sc(NC(=O)/C=C/c2ccccc2)nc1C,2.2*,-44,11,1.4,0.89,-120,1
CCN(CC(=O)NC(c1ccccc1)c1ccccc1)Cc1nc2ccccc2c(=O)[nH]1,2.1*,-142,-65,2.4*,1.6,-113,-65
CCCCN(C)CCNC(=O)C1CCN(S(=O)(=O)c2cccc3nsnc23)CC1,0.92,·,-4,·,1,8,·
COc1ccccc1N(C)S(=O)(=O)c1ccc(Cl)c(C(=O)NNC(=O)c2ccccc2O)c1,2.3*,·,38,·,0.62,-134,59
COc1cc(/C=C2/C(=O)NN(c3cccc(Cl)c3)C2=O)cc(OC)c1O,0.5,·,23,·,0.77,50*,9
O=C(NNC(=O)c1ccccc1O)c1cc2ccccc2o1,2.4*,·,27,·,0.73,-137,-41
CCC(C)N(C(=O)CSc1nnc(-c2ccco2)n1C)C1CCS(=O)(=O)C1 (configuration not stated),1,·,-6,·,1.1,0,·
CCN(CC(=O)Nc1cccc(F)c1)Cc1nc2ccccc2c(=O)[nH]1,1.4,-78,-7,1.8,1.1,-43,·
CCOc1ccc(N=C(/C(C(=O)C(=O)N2CCOCC2)=C(/O)c2ccccc2)c2ccccc2)cc1,1,·,11,·,0.89,-4,·
